# From PubChem BioAssay
# Active and inactive are the calls of the source.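 The calls were made as follows, unless noted: active = inhibition of the reporter signal at or above 50%; inactive = inhibition below 50%.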
# Key:
# [1] = inhibitors of TNFa-induced NFkB p65 translocation, primary screen, imaging, HUVEC, MLSMR starter and 10KST1 sets (AID 438;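 active = inhibition above 20% together with a positive visual image hit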;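 also: compound added about 3h40 before a 20 min TNFalpha stimulation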;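 as to inhibition: signal is the nuclear over cytoplasmic p65 intensity ratio per well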); settings: HUVEC TNFa-induced p65 nuclear translocation; cell count: measured here: nuclei count (cytotoxicity indicator), at 2.08 µM; inhibition: at 2 µM, stronger effect = higher value, 0% TNFa-plus-vehicle, 100% no-TNFa wells
# [2] = inhibitors of mutant huntingtin aggregation, primary screen, imaging, exon1htt(103Q)mCFP cells, high-content imaging (AID 483;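 active = visual image review flags a hit and inhibition of aggregation exceeds 20%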;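 also: compound exposure lasted 3 days before fixation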;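 as to nuclei count: percent of the per-plate median nuclei count of sample wells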); settings: exon1htt(103Q)mCFP cell line, aggregate imaging, at 2 µM; inhibition of aggregation: stronger effect = higher value; nuclei count: measured here: cell count, toxicity
# [3] = inhibitors of E-selectin induction by TNFa, primary screen, imaging, HUVEC, immunofluorescence, MLSMR starter and 10KST1 sets (AID 487;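 active = visually confirmed hit in the image check and inhibition above 20%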;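 as to inhibition: signal is fraction of cell area covered by stained E-selectin grains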;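 as to nuclei count: 100% = median nuclei count of all wells on the same plate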); settings: HUVEC TNFalpha-induced E-selectin immunofluorescence imaging, at 2 µM; inhibition: stronger effect = higher value; nuclei count: measured here: cell number, toxicity
# [4] = molecular target: Voltage-gated potassium channel subunit beta-2 (Rattus norvegicus) (UniProt P62483); test: KvBeta enzyme negative modulators, primary screen, biochemical, NADPH fluorescence (AID 622;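 active = fluorescence slope higher than the sample average by over 3 SD, cut at about -0.22 in these data, passing the limit was not always enough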;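 also: slope of raw intensity against log time taken from 70 to 1610 s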); settings: recombinant KvBeta, 4-cyanobenzaldehyde reduction, at 10 µM, stronger effect = higher value
# [5] = molecular target: Voltage-gated potassium channel subunit beta-2 (Rattus norvegicus) (UniProt P62483); test: KvBeta positive modulators, primary screen, biochemical, NADPH fluorescence (AID 623;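 active = NADPH fluorescence slope more negative than the mean of all samples by about 3 SD, 99.7% confidence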;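 also: fluorescence intensity change per second fitted from 20 to 320 s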); settings: Recombinant KvBeta, NADPH fluorescence decrease slope, 10 min; at 10 µM; stronger effect = lower value
# [6] = molecular target: Muscarinic acetylcholine receptor M4 (Homo sapiens) (UniProt P08173); test: compounds altering M4/GIRK thallium flux, either direction, primary screen, M4 allosteric agonist project, cell-based, HEK293 M4/GIRK, BTC-AM (AID 625;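 active = fluorescence slope after compound addition differing from the mean of all tested samples at 99.7% confidence, mostly higher but some lower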;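 also: thallium influx through GIRK channels coupled to M4 in HEK293 cells with BTC-AM dye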); settings: at 10 µM, actives lie on both sides
# Procedure, shortened: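 System: HEK293 cells with M4 receptor and GIRK channels | Incubation: Cells overnight at 37 °C, BTC-AM loading 1 h, reads 2 min total | Technique: Kinetic BTC-AM fluorescence sampled at 1 Hz, 10 s pre-addition baseline | Measure: Post-addition slope, 15–24 s, of baseline-normalized fluorescence | Control set: Carbachol positive, DMSO negative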
# [7] = inhibitors of Sendai virus-induced IRF3 signaling, primary screen, TLR/RLR signaling modifier project, cell-based, Sendai virus stimulus, luciferase, 10K MLSCN set (AID 602276;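 active = inhibition at or above 50% at 10 µM; inactive = inhibition below 50%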;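 also: firefly luciferase from ISG56 promoter only with Renilla not read in this screen; 0% = Sendai virus plus DMSO and 100% = medium plus DMSO without virus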); settings: HEK293 RL24 IRF3 luciferase reporter, at 10 µM, stronger effect = higher value
# [8] = inhibitors of poly I:C-induced TLR3 signaling, primary screen, cell-based, poly I:C stimulus, luciferase, 10K MLSCN set (AID 602277); settings: HEK293-TLR3 RL24 IRF3 luciferase reporter, at 10 µM, stronger effect = higher value
# Sequence of Muscarinic acetylcholine receptor M4 (Homo sapiens) (P08173 whole entry, looked up): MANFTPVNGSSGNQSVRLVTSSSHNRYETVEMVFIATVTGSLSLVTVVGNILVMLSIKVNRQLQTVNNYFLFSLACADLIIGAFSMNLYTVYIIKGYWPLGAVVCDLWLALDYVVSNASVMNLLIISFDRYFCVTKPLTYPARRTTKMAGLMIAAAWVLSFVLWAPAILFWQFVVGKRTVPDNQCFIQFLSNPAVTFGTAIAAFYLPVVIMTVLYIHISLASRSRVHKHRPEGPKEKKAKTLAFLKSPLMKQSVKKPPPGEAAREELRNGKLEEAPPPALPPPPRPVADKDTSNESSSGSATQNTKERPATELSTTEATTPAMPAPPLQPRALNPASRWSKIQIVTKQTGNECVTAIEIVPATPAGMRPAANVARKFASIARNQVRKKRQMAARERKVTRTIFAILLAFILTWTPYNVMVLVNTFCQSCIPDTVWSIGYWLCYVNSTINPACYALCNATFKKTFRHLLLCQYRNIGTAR
# Sequence of Voltage-gated potassium channel subunit beta-2 (Rattus norvegicus) (P62483 whole entry, looked up): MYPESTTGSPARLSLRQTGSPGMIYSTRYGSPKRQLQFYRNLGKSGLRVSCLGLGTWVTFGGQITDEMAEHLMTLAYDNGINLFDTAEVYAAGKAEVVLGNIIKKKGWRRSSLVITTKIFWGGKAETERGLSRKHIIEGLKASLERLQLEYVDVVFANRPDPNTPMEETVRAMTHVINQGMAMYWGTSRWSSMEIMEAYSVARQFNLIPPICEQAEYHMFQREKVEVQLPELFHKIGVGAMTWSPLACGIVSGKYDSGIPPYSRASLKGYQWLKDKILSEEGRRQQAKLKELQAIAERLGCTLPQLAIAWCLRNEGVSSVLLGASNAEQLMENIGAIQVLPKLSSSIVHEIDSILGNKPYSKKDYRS
SMILES,cell count [1],inhibition [1],inhibition of aggregation [2],nuclei count [2] [%],inhibition [3],nuclei count [3] [%],fluorescence slope [4],NADPH fluorescence slope [5],fluorescence slope [6],inhibition [7],inhibition [8]
CCc1nnc(NC(=O)CSc2nnc(Cc3ccccc3)n2-c2ccc(OC)cc2)s1,680,-13.4% (inactive),0.3% (inactive),102,52.3% (inactive),105,-0.45 (inactive),-5.9e-05 (inactive),0.00454 (inactive),10.9% (inactive),12% (inactive)
CCCCc1c(O)nc(SCC(=O)c2ccccc2)[nH]c1=O,375,1.7% (inactive),10.7% (inactive),90.4,21.3% (inactive),95.1,-0.561 (inactive),-8.5e-05 (inactive),0.00359 (inactive),14.2% (inactive),11.2% (inactive)
CCn1c(=N)n(CC(=O)C23CC4CC(CC(C4)C2)C3)c2ccccc21,721,-26.7% (inactive),-8.2% (inactive),93.6,-45.9% (inactive),117,-0.271 (inactive),-1.5e-05 (inactive),0.00365 (inactive),1.98% (inactive),23.3% (inactive)
CCS(=O)(=O)N1CCC(C(=O)NCc2cccs2)CC1,683,-5.9% (inactive),12.4% (inactive),77.5,-111% (inactive),102,-0.549 (inactive),-2e-05 (inactive),0.00636 (inactive),5.97% (inactive),13.7% (inactive)
Cc1cc(C(=O)Nc2cccc(O)c2)c(C)o1,477,9.9% (inactive),2.6% (inactive),78.5,-76.5% (inactive),112,-0.566 (inactive),-5.1e-05 (inactive),0.00709 (inactive),0.52% (inactive),-20.8% (inactive)
Cc1cc(C)nc(N2CCCC(C(=O)Nc3ccc4c(c3)OCO4)C2)n1 (stereo not drawn),563,-19.4% (inactive),15.3% (inactive),71.5,7.1% (inactive),95.8,-0.279 (inactive),4.9e-06 (inactive),0.0054 (inactive),-3.52% (inactive),-3.39% (inactive)
COc1cccc(/C(O)=C2/C(=O)C(=O)N(CCN3CCOCC3)C2c2cccnc2)c1 (stereo not drawn),270,15% (inactive),5.3% (inactive),107,-37.6% (inactive),117,-0.576 (inactive),-1.6e-05 (inactive),0.00687 (inactive),-4.6% (inactive),9.66% (inactive)
COc1ccc2c(c1)C(=NO)c1cc(OC)ccc1-2,667,-26.7% (inactive),15.4% (inactive),101,-48.8% (inactive),116,-0.373 (inactive),-8e-05 (inactive),0.00525 (inactive),-23.1% (inactive),-28.9% (inactive)
Cc1ccc(C)c(-n2c(Cc3cc(=O)[nH]c(=O)[nH]3)nnc2SCC(=O)NCc2ccco2)c1,254,-4.3% (inactive),-32.9% (inactive),74.4,65.5% (active),64,-0.549 (inactive),-6.1e-05 (inactive),0.00457 (inactive),-2% (inactive),5.02% (inactive)
O=C(CCCCCn1c(=O)[nH]c2ccsc2c1=O)N1CCCCC1,306,-1.8% (inactive),25.2% (inactive),91.7,-75% (inactive),85.7,-0.457 (inactive),-2.3e-05 (inactive),0.0042 (inactive),18.4% (inactive),6.28% (inactive)
COc1ccc(CCNC(=O)C2CCN(Cc3nc(-c4cccc(Cl)c4)oc3C)CC2)cc1OC,400,6% (inactive),17.8% (inactive),94.3,-12.2% (inactive),86.6,-0.584 (inactive),-1.7e-05 (inactive),0.00471 (inactive),6.77% (inactive),-17.9% (inactive)
O=C(c1ccco1)N1CCN(C(=O)c2ccc(Cn3cc(Br)cn3)o2)CC1,371,2.6% (inactive),9.6% (inactive),102,-21.6% (inactive),105,-0.456 (inactive),-4.2e-05 (inactive),0.00591 (inactive),13.3% (inactive),12.9% (inactive)
Cc1ccnc(NC(=O)Nc2ccc(F)cc2)c1,478,8.1% (inactive),9.2% (inactive),98.7,-266% (inactive),126,-0.567 (inactive),-9.3e-06 (inactive),0.0057 (inactive),-59.1% (inactive),-110% (inactive)
CCC(=O)N1CCCc2cc(S(=O)(=O)N3CCCc4ccccc43)ccc21,684,2.1% (inactive),-1.8% (inactive),100,-142% (inactive),125,-0.552 (inactive),3.3e-05 (inactive),0.00501 (inactive),20% (inactive),34% (inactive)
CC(C)CCNC(=O)NC(=O)CN1C(=O)NC2(CCCCC2)C1=O,560,-14.9% (inactive),13.2% (inactive),106,-209% (inactive),87,-0.498 (inactive),7.2e-05 (inactive),0.00636 (inactive),-8.08% (inactive),-2.49% (inactive)
COCCN1C(=O)C(=O)/C(=C(/O)c2cccc(S(=O)(=O)N(C)C)c2)C12C(=O)N(C)c1ccccc12 (stereo not drawn),584,-22.3% (inactive),5.4% (inactive),115,-76.4% (inactive),107,-0.483 (inactive),-5e-05 (inactive),0.00617 (inactive),8.34% (inactive),33.7% (inactive)
CC1(C)Cc2nc3oc4c(N(CCO)Cc5ccccc5)ncnc4c3cc2CO1,558,6.7% (inactive),-1.1% (inactive),101,-29.7% (inactive),122,-0.27 (inactive),-1.6e-05 (inactive),0.0057 (inactive),-1.42% (inactive),5.17% (inactive)
Cc1ccccc1OCCN1C(=O)NC2(CCc3ccccc32)C1=O (stereo not drawn),414,-18.4% (inactive),8.4% (inactive),94.7,8.5% (inactive),99.4,-0.297 (inactive),-1.6e-05 (inactive),0.00542 (inactive),12% (inactive),4.56% (inactive)
Oc1cnc2ccccc2c1CN1CCOCC1,354,0.4% (inactive),-24.9% (inactive),111,-45.2% (inactive),80.9,-0.542 (inactive),-1.4e-05 (inactive),0.0061 (inactive),18% (inactive),10.3% (inactive)
Cc1ccc2nc(NC(=O)C3CCN(S(=O)(=O)c4cccc5nsnc45)CC3)sc2c1,540,0% (inactive),-1.9% (inactive),105,38.3% (inactive),100,-0.414 (inactive),-9.1e-05 (inactive),0.00593 (inactive),-4.97% (inactive),-45% (inactive)
CCOC(=O)CSc1nnc(CNC(=O)c2ccc(OC)c(OC)c2)n1C,375,-8.2% (inactive),-1.1% (inactive),82,-73% (inactive),128,-0.578 (inactive),-2.7e-05 (inactive),0.00863 (inactive),4.54% (inactive),21.4% (inactive)
COc1ccc(N2CCN(C(=O)CN3C(=O)C4CC=CCC4C3=O)CC2)cc1 (stereo not drawn),693,9.7% (inactive),11% (inactive),108,55.9% (inactive),90.3,-0.575 (inactive),3.5e-05 (inactive),0.00533 (inactive),-11% (inactive),-14.6% (inactive)
COCCNC(=O)c1ccc(Cl)c(Cl)c1,283,-9.1% (inactive),-23.9% (inactive),119,4.3% (inactive),116,-0.486 (inactive),-4.2e-05 (inactive),0.00569 (inactive),-9.14% (inactive),-8.45% (inactive)
CCOC(=O)N1CCN(c2cc(=O)n(-c3ccc(OCC)cc3)c(=O)[nH]2)CC1,551,-10% (inactive),9.3% (inactive),109,-26.9% (inactive),112,-0.431 (inactive),0.0001 (inactive),0.00574 (inactive),3.3% (inactive),10.8% (inactive)
Cc1cc(-c2ccccc2)nc2cc(C(N)=O)nn12,331,-5.5% (inactive),14.7% (inactive),86.6,-129% (inactive),116,-0.424 (inactive),-2.5e-05 (inactive),0.0052 (inactive),15.9% (inactive),13.7% (inactive)
N#C[C@@H]1[C@@H]2C(=O)N(c3ccc4c(c3)OCCO4)C(=O)[C@@H]2C2c3ccccc3C=CN21 (stereo partly drawn),351,0.5% (inactive),6.7% (inactive),107,-62.1% (inactive),106,-0.6 (inactive),-2.2e-05 (inactive),0.00563 (inactive),-1.7% (inactive),-13.1% (inactive)
CCc1cccc(NS(=O)(=O)c2c(C)n[nH]c2C)c1,679,-8.8% (inactive),-12.8% (inactive),124,-135% (inactive),111,-0.465 (inactive),-1.4e-05 (inactive),0.00614 (inactive),4.66% (inactive),19.7% (inactive)
CCCCCCn1c(SCCCC)nc2c1c(=O)[nH]c(=O)n2C,384,-8% (inactive),-12.5% (inactive),101,-10.4% (inactive),104,-0.543 (inactive),-3.9e-05 (inactive),0.00572 (inactive),0.691% (inactive),10.6% (inactive)
